Measurements as given in the RNAGym collection of RNA variant scans (doi:10.1126/science.aae0568).
Fewer inactive variants are shown than the library holds.

B1: tRNA (parent)
chain: GUUCCGUUGGCGUAAUGGUAACGCGUCUCCCUCCUAAGGAGAAGACUGCGGGUUCGAGUCCCGUACGGAACG

Variants of: B1
Assay: yeast fitness relative to wild type (ratio to wild type); higher = fitter; tRNA-Arg(CCU), competitive growth, 37 C, YPD
Summary of the method: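 Gene amplicons from the start population and from each of six end populations were read by 100-nucleotide paired-end sequencing. Those end populations came from pooled Saccharomyces cerevisiae strains carrying tRNA-Arg(CCU) gene variants at the native locus, competed in YPD at 37°C for 24 hours. Fitness relative to wild type was worked out from changes in genotype frequencies. Genotypes needed ≥ 100 starting reads, and estimates < 0.5 were set to 0.5.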

Variant | yeast fitness
GUUCGGUUGCCGUAAUGGUAACGCGUCUCCCUCCUAAGGAGAAGACUGCGGAUACGAGUGCCGUACGGAACG [C5G G10C G52A U54A C60G] | 0.629
GUUCGGUUGGCGUAAUAGUCACGCGUCUCCCUCCUAAGGAGAAGACUGGGGGUUCGAGUCCCGUACGGAACG [C5G G17A A20C C49G] | 0.551
GUUCGGUUCGCGUAAUGGUAACGCGUCUCCCUCCUAAGGAGAAGACUGCGGGUUCGAGUCCCGUACAGAACG [C5G G9C G67A] | ≤ 0.5
GUUCGGUUGGCGUAAUAGUCACGCGUCUCCCUCCUAAGGAGAAGACUGCGGGUUCGAGUCCCGUACGGAACG [C5G G17A A20C] | ≤ 0.5
GUUCGGUUGGCGUAAUGGUAACGCAUCUCCCUCCUAAGGAGCAGACUGCGGGUUCGAGUCCCGUACGAAACG [C5G G25A A42C G68A] | ≤ 0.5
GUUCGGUUGGCGUAAUGAUAAUGCGUCUCCCUCCUAAGGAGAAGACUGCGGGUUCGAGUCCCGUACGGAACG [C5G G18A C22U] | ≤ 0.5
GUUCGGUUGGCAUAAUGGUAAAGCGCCUCCCUGCUAAGGAGAAGACUGCGGGUUCGAGUCCCGAACCGAACG [C5G G12A C22A U26C C33G U64A G67C] | ≤ 0.5
GUUCGGUUGGCGUAAUCGUAACGCGUCUCCCUCCUAAGGAGAAGACUGCAGGUUCGAGUCCCGUUCGGAACG [C5G G17C G50A A65U] | ≤ 0.5
GUUCGGUUGGCGUAAUAGUCACGCGUCUCCCUCCUAAGGAGAAGACUGGGGGUUCGAGUCCCGUACGGCACG [C5G G17A A20C C49G A69C] | ≤ 0.5
GUUCGGUUGGCGUAAUGGUAACGCGUCUCCCUCCUAAGAAGAAGACUGCGGGUUCGAGUCCCGUACGGAACG [C5G G39A] | 0.725
GUUCGGUUGGCGUAAUGGUAACACGUCUCCCUCCUAAGGAGAAGACUGCGGGUUCGAGUUCGGUACGGAACG [C5G G23A C60U C62G] | ≤ 0.5
GUUCGGUUGGCCUAAUGGUAACGCGUCUCCCUCCUAAGGAGAAGACUGUGGGUUCGAGUCCCGUCCGGAACG [C5G G12C C49U A65C] | 0.726
GUUCGGUUGGCGUAAUGGUAACGCGUCUCCCUCCUAAGGACAAGACUGCGGGUUCGAGUCUCGUACGGAACG [C5G G41C C61U] | ≤ 0.5
GUUCGGUUGGCCUAAUGGUAACGCGUCUCCCUCCUAAGGAGAAGACUGUGGGUUCGAGUCCCGUACGGAACG [C5G G12C C49U] | 0.584
GUUCGGUUGGCGUAAUAGUAACGCGUCUCCCUCCUAAGGAGAAGACUGCGGGUUCGAGUCCAGUACGGAACG [C5G G17A C62A] | ≤ 0.5
GUUCGGUUGGCGUAAUGGUAACGCGUCUCCCUCCUAAGGAGAAAACUGCGGGUUCGAGUCCCGUACGGUACG [C5G G44A A69U] | 0.646
GUUCGGUUGGCGUAAUGGUAACGCGUCUCCCUCCUAAGAAGAAGACUGGGGGUUUGUGUCCCGUACGGAACG [C5G G39A C49G C55U A57U] | ≤ 0.5
GUUCGGUUGGCGUAAUGGUAACGCGUCUCCCUCCUAAGAAGAAGACUGCGGGUUCGAGUCCCGUACGGAGCG [C5G G39A A70G] | 0.617
GUUCGGUUGGCGUAAUGGUAACGCGUCUCCCUCCUAAAGAGAAGACUGCGGGUUCGAGUCCCGUACGGAACG [C5G G38A] | 0.729

Variant | yeast fitness
GUUCGGUUGCCGUAAUGGUAACGCGUCUCCCUCCUAAGGAGAUGACUGCGGGUCCGAGUCCCGUACGGAACG [C5G G10C A43U U54C] | ≤ 0.5
GUUCGGUUGGCGUAAUGGUAACGCAUCUCCCUCCUAAGGAGAAGACUACGGGUUCGAGUCGCGUACGGAACG [C5G G25A G48A C61G] | ≤ 0.5
GUUCGGUUCGCGUAAUGGUAACGCGUCUCCCUCCUAAGGCGAAGACUGCGGGUUCGAAUCCCGUACGGAACG [C5G G9C A40C G58A] | ≤ 0.5
GUUCGGUUCGCGUAAUGGUAACGCGUCUCCCUCCUAAGGAGAGGACUGCGGGUUCGAGUCCCGUACGGAACG [C5G G9C A43G] | 0.667
GUUCGGUUGGCGUAAUGGUAACGCGUCUCCCUCCUAAAGAGAAGACUGCGGGUUCGAGUCCCGUACGGUACG [C5G G38A A69U] | 0.559
GUUCGGUUCGCGUAAUGGUAACGCGUCUCCCUCCUGAGGAGAAGAUUGCGGGUUCGAGUCCCGUACGGAACG [C5G G9C A36G C46U] | ≤ 0.5
GUUCGGUUCGCGUAAUGGUAACGCGUCUCCCUCCUAAGGAGAGGACUGCGGGUUCGAGUCCCGUACGGGACG [C5G G9C A43G A69G] | ≤ 0.5
GUUCGGUUGGCGUAAUCGUAACGCGUCUCCCUCCUAAGGAGAUGACUGCGGGUUCGAGUCCCGUACGGCACG [C5G G17C A43U A69C] | 0.596
GUUCGGUUGGCGUAAUGGUAACGCAUCUCCCUCCUAAGGAGAAGACUGCGGGUUCGAGUCCCGUACGGACCG [C5G G25A A70C] | 0.758
GUUCGGUUGGCGUAAUCGUAACGCGUCUCCCUCCUAAGGAGAAGGUUGCGGGUUCGAGUCCCGUACGGAACG [C5G G17C A45G C46U] | ≤ 0.5
GUUCGGUUCGCGUAAUGGUAACGCGUCUCCCUCCUAAGGAGAAGACCGCGGGUUCGAGUCCCGUUCGGAACG [C5G G9C U47C A65U] | ≤ 0.5
GUUCGGUUGGCGUAAUGGUAACGCGUCUCCCUCCUAAGAAGAAGACUGCGGAUUCGAGUCCCGUACGGAGCG [C5G G39A G52A A70G] | ≤ 0.5
GUUCGGUUGGCGUAAUGAUAACGCGUCUCCCUCCUAAGGAGAAGACUGCGGGUUAGAGUCCCGUACGGAACG [C5G G18A C55A] | ≤ 0.5
GUUCGGUUGCCGUAAUGGUAACGCGUCUACCUCCUAAGGAGAAGACUGCGGGUUCGAGUCCCGUACGGAACG [C5G G10C C29A] | ≤ 0.5
GUUCGGUUGGCAUAAUGGUAACGCGUCUCCCUCCUAAGGAGAAGACUGGGGGUUCGAGUCCCGUACGCAACG [C5G G12A C49G G68C] | ≤ 0.5
GUUCGGUUCGCGUAAUGGUAACGCGUCUCCCUCCUAAGGAGAAGACUGCGGGUUCGAGUCCCGUUCGGAACG [C5G G9C A65U] | 0.555
GUUCGGUUGGCGUAAUGGUAACCCGUCUCCCUCCUCAGGAGAAGACUGCGGGUUCGAGUCCCGUACGGAACG [C5G G23C A36C] | ≤ 0.5
GUUCGGUUGGCGUAAUAGUCACGCGUCUCCCUCCUAAAGAGAAGACUGCGGGUUCGACUCCCGUAUGGAACG [C5G G17A A20C G38A G58C C66U] | ≤ 0.5
